Bioassay records (PubChem BioAssay)
SDO1 yeast rescue: restores growth of sdo1-depleted yeast. S. cerevisiae sdo1-depleted JHY4D growth rescue, OD600 30 h; active compounds read high; pdr5 snq2 efflux-pump mutant strain. z-score at 10 µM. 140,000 compounds, 0.21% hits. AID 817;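 active means z-score above 3 at both the 24 hr and the 30 hr optical density reads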
STAT1 act: increases IFN-gamma driven STAT1 reporter signal; NIH 3T3 STAT1-luciferase reporter, luminescence; 100% = IFN-gamma alone, no compound; activation (% of control), % at 5.5 µM; 200,000 compounds, 2.6% hits;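 active means activation above the screen-wide mean activation plus 3 SD, cut at about 130% in these data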
NF-kB expr up: compounds increasing NF-kB expression in human neuronal cells; fold change at 12.5 µM; NF-kB reporter expression; active compounds read high; 190,000 compounds, 1.6% hits; AID 1239; in the data active means fold change above about 3.3
FLuc act counter: affects firefly luciferase, flagging false hits in luciferase stimulation screens; P08659; ATPlite luciferase biochemical, luminescence, 10 min; 0 = ATP-free wells, 1 = DMSO control; 200,000 tested, under 10 active; activation factor at 10 µM;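 active means luciferase activation factor, scaled between plate controls, of at least 2 with compound at 10 µM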
Target sequence (P08659 whole entry, looked up): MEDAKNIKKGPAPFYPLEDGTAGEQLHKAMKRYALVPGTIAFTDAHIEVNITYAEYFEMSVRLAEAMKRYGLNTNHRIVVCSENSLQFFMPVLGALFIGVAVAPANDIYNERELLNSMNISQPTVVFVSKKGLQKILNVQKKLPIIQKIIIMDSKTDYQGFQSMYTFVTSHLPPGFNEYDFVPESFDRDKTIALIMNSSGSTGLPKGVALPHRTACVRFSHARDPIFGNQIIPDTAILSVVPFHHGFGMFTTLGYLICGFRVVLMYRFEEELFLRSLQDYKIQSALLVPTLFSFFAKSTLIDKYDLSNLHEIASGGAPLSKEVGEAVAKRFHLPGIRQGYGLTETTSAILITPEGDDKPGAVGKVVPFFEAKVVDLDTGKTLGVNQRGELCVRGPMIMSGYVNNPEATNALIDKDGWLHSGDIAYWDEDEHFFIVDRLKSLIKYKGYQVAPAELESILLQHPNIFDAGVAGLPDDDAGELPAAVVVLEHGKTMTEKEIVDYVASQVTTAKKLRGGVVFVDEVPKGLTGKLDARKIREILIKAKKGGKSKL
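Assay system: Luciferase/luciferin detection reagent, cell-free biochemical luciferase assay / Also added: ATP substrate / Schedule: 10 min at ambient temperature / Measured by: luminescence measurement of luciferase light output / Benchmarks: low control with PBS replacing ATP, high control enzyme plus ATP without compound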
APP 5'UTR act: activates APP 5'UTR luciferase reporter. 190,000 compounds, 1% hits. SH-SY5Y APP 5'UTR luciferase reporter, luminescence; zero percent = DMSO vehicle wells. activation, % at 2 µM;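 active means activation above a set limit, based on mean plus 3 SD of controls, cut at about 140% in these data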
FLuc inhib CS: inhibits firefly luciferase, flagging false hits in luciferase inhibition screens. ATPLite firefly luciferase biochemical luminescence, 10 min. inhibition, % at 10 µM. 200,000 compounds, 1.5% hits. AID 1006;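 active means inhibition above about 50% when tested at 10 µM, limit read from the data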
Large screens that a line does not name were inactive. The list is not random: actives were taken first. Their share in the collection is about 4.3%.

N#Cc1c(/N=C/c2cccs2)sc2c1CCC2	STAT1 act 140, FLuc inhib CS 62
Clc1ccc(-c2csc(NNC3=NCCCCC3)n2)cc1	none
Cc1ccc(Cn2cccc(-c3nc4ccccc4s3)c2=O)cc1	STAT1 act 140
O=C(C1=C(O)C(=O)N(CCc2ccccc2)C1c1cccnc1)c1ccco1 (stereo unspecified)	none
Cc1csc2nc(=O)c3ccccc3n12	none
CCCN1C(=O)S/C(=C\c2ccc(N3CCOCC3)o2)C1=O	none (no result: SDO1 yeast rescue)
O=C(NCCc1c[nH]c2ccccc12)C(=O)NCC1OCCCN1S(=O)(=O)c1cccs1 (stereo unspecified)	none (no result: SDO1 yeast rescue)
Cc1cc(C)nc(NC(=O)/C=C/c2ccc3c(c2)OCO3)c1	STAT1 act 135, NF-kB expr up 3.3, FLuc inhib CS 71
Cc1ccccc1Nc1nn2c(=O)c3ccccc3nc2s1	STAT1 act 137.8
CC1CCCc2sc3ncn(N)c(=N)c3c21 (stereo unspecified)	none (no result: SDO1 yeast rescue)
Cc1ccc(S(=O)(=O)N2CCN(C(=O)C3Cc4ccccc4CN3C(=O)c3ccco3)CC2)cc1 (stereo unspecified)	none
CCOC(=O)c1ccccc1N/C=C/C(=O)c1cccs1	none
COc1ccc(/C=N/c2c(-c3ccco3)nc3ccccn23)cc1OC	FLuc inhib CS 80
Cc1ccc(C)n1-c1ncn[nH]1	none
CCN(CC)c1ccc(S(=O)(=O)N2CCOCC2)cc1NC(=O)CN1CCc2ccccc2C1	none (no result: SDO1 yeast rescue)
CCc1nnc(NC(=O)CCC(=O)Nc2ccccc2)s1	none
COc1ccc(C2(C)NC(=O)N(CC(=O)Nc3ccc(-c4nc5ccc(C)cc5s4)cc3)C2=O)cc1 (stereo unspecified)	STAT1 act 144, APP 5'UTR act 171 (no result: SDO1 yeast rescue, NF-kB expr up)
CCOC(=O)N1CCN(C(=O)CCSc2ccc(C)cc2)CC1	none
O=C(Nc1ccc(S(=O)(=O)N2CCN(c3ccccc3)CC2)cc1)c1cccs1	none
COc1ccc(CC(=O)OCC(=O)Nc2ccc(C(=O)Nc3ccc(OC)cc3)cc2)cc1	none (no result: SDO1 yeast rescue)
Cc1cc(/C=C2/C(=N)N3C(=NC2=O)SN=C3S(C)(=O)=O)c(C)n1-c1ccccc1F	FLuc inhib CS 93.3 (no result: SDO1 yeast rescue)
O=C(/C=C/Nc1ccccc1F)c1cccs1	NF-kB expr up 7.2, APP 5'UTR act 175, FLuc inhib CS 95
COc1ccc(C(=O)Nc2ccc(O)cc2C(=O)O)cc1	FLuc inhib CS 63 (no result: SDO1 yeast rescue)
O=C(Nc1ccc(O)cc1)c1cc2ccccc2c(=O)s1	none (no result: SDO1 yeast rescue)
COc1ccc(NC(=O)CN(C)C(=O)c2ccc(C)s2)cc1	none
O=c1c2ccccc2nc2c3ccccc3cnn12	STAT1 act 134 (no result: SDO1 yeast rescue)
c1ccc2sc(-c3ccc4c(c3)OCO4)nc2c1	NF-kB expr up 6.3, APP 5'UTR act 168, FLuc inhib CS 89
Cc1ccc(C(=O)Oc2ccc(N3C(=O)CCC3=O)c(C)c2)cc1	FLuc inhib CS 54.3 (no result: SDO1 yeast rescue)
C/C(Cl)=C/CSc1nn2c(=O)c3ccccc3nc2s1	none (no result: APP 5'UTR act)
O=C(Nc1ncc(Cc2cccc(Cl)c2Cl)s1)C1CCCO1 (stereo unspecified)	STAT1 act 143.8 (no result: SDO1 yeast rescue)
COc1nc(C)ccc1-c1noc(-c2ccncc2)n1	STAT1 act 131
CCN(CC)c1ccc(/C=N/N=C(c2ccccc2)c2ccccc2)c(O)c1	none
COc1cc(NC(=S)NC(=O)c2ccco2)ccc1NC(=O)C(C)C	none (no result: SDO1 yeast rescue)
COc1ccc(-c2cc(OC)c3ccccc3n2)cc1	none
Cc1ccc(C(=O)Nc2nnc(NC(=S)Nc3ccccc3)s2)cc1	none (no result: SDO1 yeast rescue)
CNC(=O)CCc1nc(-c2ccc(C(C)(C)C)cc2)no1	FLuc inhib CS 58
COc1ccccc1-c1noc(-c2ccco2)n1	STAT1 act 131.3
COc1cccc(C=Nc2ccc3c(c2)OCCO3)c1O	FLuc inhib CS 96
CCC(=O)Oc1ccc(-c2cnc3ccccc3n2)cc1	STAT1 act 142, NF-kB expr up 6.8, APP 5'UTR act 175, FLuc inhib CS 64
NC(=O)COc1ccc(=O)n(-c2ccccc2)n1	none
CC(=O)Nc1nc(=O)c2ccccc2s1	none
O=C(COC(=O)/C=C/c1ccco1)Nc1cccc([N+](=O)[O-])c1	none
CCC(=O)Nc1sc(C(=O)Nc2ccccc2F)c(C)c1C(=O)OC	STAT1 act 131 (no result: SDO1 yeast rescue)
O=C(Nc1ccc2oc(-c3ccccc3)nc2c1)c1ccccc1F	STAT1 act 146
CCCS/C(N)=N/N=C/c1ccccc1O	NF-kB expr up 3.31
O=C(Nc1ccc(Cl)cn1)c1ccccc1F	STAT1 act 133, APP 5'UTR act 183
C/C(=N\Nc1ncc(Cl)cc1Cl)c1ccc(OC(F)F)cc1	NF-kB expr up 4.5
Cc1nn(CC#N)c(=O)n1-c1ccc(F)cc1	none
CCOC(=O)c1[nH]c2c(c1C)C(=O)CC(c1ccco1)C2 (stereo unspecified)	NF-kB expr up 6.4
Cc1ccc(-c2noc(-c3ccoc3C)n2)cc1	STAT1 act 154 (no result: SDO1 yeast rescue)
CCOc1ncccc1C(=O)OCc1ccc(C(=O)OC)cc1	STAT1 act 130
CCn1c(/N=C/c2c[nH]c3ccccc23)nc2ccccc21	FLuc inhib CS 57
Nc1c(N)c2ccccc2oc1=O	none
O=C(CCC(=O)Nc1ccccc1)NNC(=O)c1cccs1	none
COc1ccc(NC(=O)CSc2nc(C)c3c(c2C#N)CCCC3)cc1	none
C=CCOC(=O)C1=C[C@@H](c2ccc3c(c2)OCO3)C[C@@H](OCc2ccc(CO)cc2)O1	none (no result: SDO1 yeast rescue)
CC(=O)/C(=N\Nc1ccccc1)Sc1cccc2cccnc12	none
Fc1ccc(NCc2cn3ccccc3n2)cc1	STAT1 act 135.2
Cn1cccc1/C=C1\CCc2ccccc2C1=O	NF-kB expr up 5.9, APP 5'UTR act 167, FLuc inhib CS 70 (no result: SDO1 yeast rescue)
Cc1ccc(-n2nc(CN3CCOCC3)c(-c3ccccc3)c2N)c(C)c1	none
CC(C)(C)c1ccc(-c2noc(CCC(=O)N3CCOCC3)n2)cc1	FLuc inhib CS 83 (no result: SDO1 yeast rescue)
O=C1CSC(=S)N1Cc1cccnc1	NF-kB expr up 4.8
CS(=O)(=O)N1CCCC(C(=O)NC2CCCCCCC2)C1 (stereo unspecified)	none
Fc1ccccc1CSc1nc2ccccc2[nH]1	STAT1 act 136, NF-kB expr up 10, APP 5'UTR act 198, FLuc inhib CS 51
CCOC(=O)c1nn(-c2ccc(C)c(C)c2)cc1O	FLuc inhib CS 50
COc1cccc(CSc2nc3ccccc3[nH]2)c1	NF-kB expr up 4, FLuc inhib CS 67
CCN(CC)c1ccc(C=C2C(=O)OC(c3ccccc3)OC2=O)cc1 (stereo unspecified)	none (no result: SDO1 yeast rescue)
CC(=O)Oc1c(Cl)cc(Cl)cc1/C=C/c1ccc2ccccc2n1	none
O=c1c2c3c(sc2nc2n1CCCCC2)CCCC3	STAT1 act 142.6, NF-kB expr up 4.1
CC(C)=CCN1CCN(Cc2nc(-c3ccccc3)cs2)CC1CCO (stereo unspecified)	none (no result: SDO1 yeast rescue)
